Test results published in ChEMBL document CHEMBL1147769 (Bioorg Med Chem Lett, 2006).
Starred links: 1 amine or outer side, 2 acyl side, 3 side chain; linkers in the order of their positions; H or OH if unused. Positions of bridges follow the written chain, without caps; N, C: chain ends. Non-standard residues stand in square brackets, D forms with d. Residues, ends and D or L forms follow the SMILES beside them. Chains are numbered I, II in the order given. NHNH = N(N[*:2])[*:1]

How the values were obtained:
[1] = molecular target: T1, Delta-type opioid receptor (Homo sapiens, UniProt P41143); test: Agonistic efficacy at human delta opioid receptor by [35S]GTP-gammaS binding assay; assay type: functional
In short: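 Cells expressing human DOR (delta) or rat MOR (mu) incubated with increasing test-compound concentrations and 0.1 nM [35S]GTP-gamma-S in assay buffer, duplicates, 90 min at 30 °C. Stopped by vacuum filtration through GF/B filters pretreated with assay buffer, then four washes with ice-cold 15 mM Tris/120 mM NaCl pH 7.4. Bound radioactivity counted by liquid scintillation after overnight extraction; Emax read as agonist-stimulated binding.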

[2] = molecular target: Mu-type opioid receptor (Rattus norvegicus, UniProt P33535); test: Agonistic efficacy at rat mu opioid receptor by [35S]GTPgammaS binding assay
[3] = molecular target: Mu-type opioid receptor (Cavia porcellus, UniProt P97266); test: Activity at mu opioid receptor in longitudinal muscle myenteric plexus from guinea pig ileum; assay type: functional, tissue-based
In short: (§1)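 Isolated tissue bioassays, mouse vas deferens for delta and guinea pig ileum LMMP for mu. Data fitted to the Hill equation by computerized non-linear least squares, giving IC50, relative potency and their standard errors. IC50 is the mean of at least four experiments.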

[4] = molecular target: T1, Delta-type opioid receptor; test: Displacement of [3H]DPDPE from delta opioid receptor
In short: (§2)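 Competition binding on membranes from transfected cells stably expressing the mu or delta opioid receptor. Radioligands were [3H]DAMGO for mu and [3H]DPDPE for delta.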

[5] = molecular target: Mu-type opioid receptor (Homo sapiens, UniProt P35372); test: Displacement of [3H]DAMGO from mu opioid receptor; in short: as §2
[6] = molecular target: Delta-type opioid receptor (Mus musculus, UniProt P32300); test: Activity at delta opioid receptor in mouse vas deferens; assay type: functional, tissue-based; in short: as §1
Sequence of Delta-type opioid receptor (Mus musculus, UniProt P32300) (P32300 whole entry): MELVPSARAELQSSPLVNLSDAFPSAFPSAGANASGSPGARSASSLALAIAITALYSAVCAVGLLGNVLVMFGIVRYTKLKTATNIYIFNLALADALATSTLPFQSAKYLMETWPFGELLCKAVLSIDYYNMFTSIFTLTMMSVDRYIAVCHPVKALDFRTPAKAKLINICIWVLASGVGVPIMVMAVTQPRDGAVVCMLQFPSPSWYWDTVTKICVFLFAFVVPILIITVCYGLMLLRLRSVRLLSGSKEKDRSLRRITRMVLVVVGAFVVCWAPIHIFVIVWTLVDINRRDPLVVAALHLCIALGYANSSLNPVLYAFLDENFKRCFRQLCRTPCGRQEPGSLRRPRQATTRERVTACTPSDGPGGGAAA

T1 sequence (P41143 whole entry): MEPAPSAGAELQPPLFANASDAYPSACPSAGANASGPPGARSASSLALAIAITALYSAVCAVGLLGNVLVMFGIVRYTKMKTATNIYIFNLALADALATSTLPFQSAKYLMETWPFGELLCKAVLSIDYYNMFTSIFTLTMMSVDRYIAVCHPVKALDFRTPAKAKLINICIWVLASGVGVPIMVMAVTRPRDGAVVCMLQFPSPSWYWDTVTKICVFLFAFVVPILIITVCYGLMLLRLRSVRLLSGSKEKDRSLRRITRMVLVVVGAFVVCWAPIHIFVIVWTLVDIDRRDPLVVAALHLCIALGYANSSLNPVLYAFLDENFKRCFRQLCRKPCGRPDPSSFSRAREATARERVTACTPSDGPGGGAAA
Sequence of Mu-type opioid receptor (Rattus norvegicus, UniProt P33535) (P33535 whole entry): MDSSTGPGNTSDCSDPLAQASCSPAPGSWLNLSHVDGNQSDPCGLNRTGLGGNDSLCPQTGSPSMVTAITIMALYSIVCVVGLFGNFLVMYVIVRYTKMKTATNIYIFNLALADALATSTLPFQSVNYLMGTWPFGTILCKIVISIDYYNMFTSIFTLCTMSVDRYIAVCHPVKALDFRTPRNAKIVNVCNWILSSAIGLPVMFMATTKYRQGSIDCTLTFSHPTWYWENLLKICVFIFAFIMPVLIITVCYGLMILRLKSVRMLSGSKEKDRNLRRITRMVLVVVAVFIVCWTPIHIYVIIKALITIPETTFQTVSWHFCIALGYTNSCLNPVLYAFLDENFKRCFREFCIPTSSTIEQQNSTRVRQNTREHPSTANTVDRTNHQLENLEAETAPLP
Sequence of Mu-type opioid receptor (Homo sapiens, UniProt P35372) (P35372 whole entry): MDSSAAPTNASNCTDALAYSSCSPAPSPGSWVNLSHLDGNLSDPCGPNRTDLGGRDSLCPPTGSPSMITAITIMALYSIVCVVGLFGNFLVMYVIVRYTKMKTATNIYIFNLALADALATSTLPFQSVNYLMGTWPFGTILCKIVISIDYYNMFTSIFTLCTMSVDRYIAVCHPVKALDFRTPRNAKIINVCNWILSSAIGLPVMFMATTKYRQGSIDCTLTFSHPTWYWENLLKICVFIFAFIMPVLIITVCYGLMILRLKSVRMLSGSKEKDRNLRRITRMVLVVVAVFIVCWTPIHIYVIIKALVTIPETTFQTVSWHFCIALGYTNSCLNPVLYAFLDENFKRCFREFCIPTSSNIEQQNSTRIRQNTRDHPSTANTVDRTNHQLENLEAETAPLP
Sequence of Mu-type opioid receptor (Cavia porcellus, UniProt P97266) (P97266 whole entry): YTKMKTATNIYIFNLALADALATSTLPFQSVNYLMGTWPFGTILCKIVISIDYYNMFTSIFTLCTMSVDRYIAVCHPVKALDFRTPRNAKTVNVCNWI

SMILES: C[C@@H](NC(=O)[C@@H](N)Cc1ccc(O)cc1)C(=O)NCC(=O)N[C@@H](Cc1ccccc1)C(=O)NNC(=O)[C@H](Cc1ccccc1)NC(=O)CNC(=O)[C@@H](C)NC(=O)[C@@H](N)Cc1ccc(O)cc1 [BIPHALIN]
- Emax [1]: 27%
- IC50 [2]: 6 nM

SMILES: N[C@@H](Cc1ccc(O)cc1)C(=O)N[C@H]1CSSC[C@H](NC(=O)[C@@H](N)Cc2ccc(O)cc2)C(=O)NCC(=O)N[C@@H](Cc2ccccc2)C(=O)NNC(=O)[C@H](Cc2ccccc2)NC(=O)CNC1=O (I: H-YCGF / II: H-YCGF; disulfide I:2-II:2; linker I:C-II:C via NHNH)
- IC50 [3]: 420 nM
- Emax [1]: 58%
- IC50 [1]: 260 nM
- IC50 [2]: 120 nM
- IC50 [4]: 53 nM
- IC50 [5]: 130 nM
- IC50 [6]: 570 nM

SMILES: N[C@@H](Cc1ccc(O)cc1)C(=O)N[C@@H]1CSSC[C@@H](NC(=O)[C@@H](N)Cc2ccc(O)cc2)C(=O)NCC(=O)N[C@@H](Cc2ccccc2)C(=O)NNC(=O)[C@H](Cc2ccccc2)NC(=O)CNC1=O (I: H-Y[dC]GF / II: H-Y[dC]GF; disulfide I:2-II:2; linker I:C-II:C via NHNH)
- IC50 [3]: 25 nM
- Emax [1]: 100%
- IC50 [1]: 0.87 nM
- IC50 [2]: 0.2 nM
- IC50 [4]: 0.87 nM
- IC50 [5]: 0.6 nM
- IC50 [6]: 9.9 nM
